# According to the M2OR odorant receptor database:
# How the values were obtained:
# Settings in all cases: stereoisomer not certain
# Or5p80 (Mus musculus) = biological target: T1, Or5p80 (Mus musculus) (UniProt Q8VG42)
# T1 sequence (whole entry): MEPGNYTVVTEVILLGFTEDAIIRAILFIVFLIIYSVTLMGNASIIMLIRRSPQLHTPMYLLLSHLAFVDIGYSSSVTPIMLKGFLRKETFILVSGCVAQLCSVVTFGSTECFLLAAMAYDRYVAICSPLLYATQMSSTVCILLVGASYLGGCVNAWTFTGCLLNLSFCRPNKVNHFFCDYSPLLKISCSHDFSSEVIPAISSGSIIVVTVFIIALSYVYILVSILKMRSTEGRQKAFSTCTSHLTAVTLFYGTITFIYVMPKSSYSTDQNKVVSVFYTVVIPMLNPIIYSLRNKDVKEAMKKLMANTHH
# Summary of the method: (§1)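 Whether a receptor–molecule pair is responsive (active) rests on the original authors' judgment that its measured signal was statistically different from baseline. Pairs without that judgment are non-responsive (inactive). Sources used varied assay methods, commonly transient luciferase assays in mammalian cell lines.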
# Or7a40 (Mus musculus) = biological target: T2, Or7a40 (Mus musculus) (UniProt Q9JHB2)
# T2 sequence (whole entry): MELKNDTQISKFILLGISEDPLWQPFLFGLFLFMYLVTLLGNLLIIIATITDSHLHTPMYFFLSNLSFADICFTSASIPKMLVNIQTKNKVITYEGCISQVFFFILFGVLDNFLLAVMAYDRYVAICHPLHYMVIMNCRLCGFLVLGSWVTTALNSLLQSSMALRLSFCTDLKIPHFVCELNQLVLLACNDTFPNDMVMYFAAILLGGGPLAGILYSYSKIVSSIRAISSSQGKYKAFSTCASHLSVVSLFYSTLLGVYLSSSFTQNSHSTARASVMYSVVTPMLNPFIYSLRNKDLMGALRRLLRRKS
# Summary of the method: as §1
# Or5p57 (Mus musculus) = biological target: T3, Or5p57 (Mus musculus) (UniProt Q8VEZ0)
# T3 sequence (whole entry): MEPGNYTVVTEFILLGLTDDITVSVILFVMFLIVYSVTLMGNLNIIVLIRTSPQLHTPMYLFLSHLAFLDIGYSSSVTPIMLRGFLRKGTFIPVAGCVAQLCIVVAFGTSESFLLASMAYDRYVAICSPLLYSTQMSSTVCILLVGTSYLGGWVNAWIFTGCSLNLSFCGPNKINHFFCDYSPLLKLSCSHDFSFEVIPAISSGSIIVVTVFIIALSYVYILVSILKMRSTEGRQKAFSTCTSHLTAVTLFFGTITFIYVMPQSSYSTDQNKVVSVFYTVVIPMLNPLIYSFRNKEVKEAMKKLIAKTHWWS
# Summary of the method: as §1
# Or8b3 (Mus musculus) = Or8b3 (Mus musculus) (UniProt Q60886)
# Or8b3 (Mus musculus), sequence (Q60886 whole entry): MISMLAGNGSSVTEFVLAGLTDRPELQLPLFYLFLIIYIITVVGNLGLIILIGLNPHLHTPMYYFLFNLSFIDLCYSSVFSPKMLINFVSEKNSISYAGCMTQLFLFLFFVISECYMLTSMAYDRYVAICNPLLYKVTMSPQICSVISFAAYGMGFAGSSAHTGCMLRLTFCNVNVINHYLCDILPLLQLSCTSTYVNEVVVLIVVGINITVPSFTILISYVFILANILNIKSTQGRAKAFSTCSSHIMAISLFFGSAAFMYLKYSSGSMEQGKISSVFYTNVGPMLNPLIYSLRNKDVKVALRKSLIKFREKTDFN
# Summary of the method: as §1
# UniProt A2ASV2 = biological target: UniProt A2ASV2
# UniProt A2ASV2, sequence (A2ASV2 as listed by the source): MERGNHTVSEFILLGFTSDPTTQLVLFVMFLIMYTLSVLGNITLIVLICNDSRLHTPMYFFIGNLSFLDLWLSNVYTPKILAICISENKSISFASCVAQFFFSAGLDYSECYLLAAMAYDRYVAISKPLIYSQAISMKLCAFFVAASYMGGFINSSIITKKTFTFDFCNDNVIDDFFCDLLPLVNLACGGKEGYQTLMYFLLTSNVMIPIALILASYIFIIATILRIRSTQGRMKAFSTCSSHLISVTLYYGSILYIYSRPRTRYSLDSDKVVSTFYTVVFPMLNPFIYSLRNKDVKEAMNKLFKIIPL
# Summary of the method: as §1
# 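Further: active if original authors judged signal statistically different from baseline.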
structure (smiles),measurement,setting,value
CCCCCOC(=O)CCCCC,odorant receptor agonist call,Or5p80 (Mus musculus),inactive
same,odorant receptor agonist call,Or7a40 (Mus musculus),inactive
CCCCCCCCS,odorant receptor agonist call,Or5p80 (Mus musculus),inactive
same,odorant receptor agonist call,Or7a40 (Mus musculus),inactive
CCCCCCCO,odorant receptor agonist call,Or5p57 (Mus musculus),active
same,odorant receptor agonist call,Or5p80 (Mus musculus),inactive
same,odorant receptor agonist call,Or7a40 (Mus musculus),inactive
CCCCCCCC(=O)[O-].[H+],odorant receptor agonist call,Or5p57 (Mus musculus),inactive
same,odorant receptor agonist call,Or5p80 (Mus musculus),inactive
same,odorant receptor agonist call,Or7a40 (Mus musculus),inactive
CCCCCCCCO,odorant receptor agonist call,Or5p57 (Mus musculus),inactive
same,odorant receptor agonist call,Or5p80 (Mus musculus),inactive
same,odorant receptor agonist call,Or7a40 (Mus musculus),inactive
O=C(O)CCCCCBr,odorant receptor agonist call,Or5p57 (Mus musculus),inactive
CCCCCO,odorant receptor agonist call,Or5p57 (Mus musculus),inactive
same,odorant receptor agonist call,Or5p80 (Mus musculus),inactive
same,odorant receptor agonist call,Or7a40 (Mus musculus),inactive
O=C(O)CCCCBr,odorant receptor agonist call,Or5p57 (Mus musculus),inactive
O=C([O-])CCCCCCCC(=O)[O-].[H+].[H+],odorant receptor agonist call,Or5p57 (Mus musculus),inactive
C=CCOC(=O)CCCCCC,odorant receptor agonist call,Or5p80 (Mus musculus),inactive
same,odorant receptor agonist call,Or7a40 (Mus musculus),inactive
CCCCCCCCCO,odorant receptor agonist call,Or5p57 (Mus musculus),inactive
same,odorant receptor agonist call,Or5p80 (Mus musculus),inactive
same,odorant receptor agonist call,Or7a40 (Mus musculus),inactive
O=C(O)CCCBr,odorant receptor agonist call,Or5p57 (Mus musculus),inactive
O=C([O-])CCCCC(=O)[O-].[H+].[H+],odorant receptor agonist call,Or5p57 (Mus musculus),inactive
CCCC(C)=O,odorant receptor agonist call,Or5p80 (Mus musculus),inactive
same,odorant receptor agonist call,Or7a40 (Mus musculus),inactive
CCCCC(=O)O,odorant receptor agonist call,Or5p57 (Mus musculus),inactive
same,odorant receptor agonist call,Or5p80 (Mus musculus),inactive
same,odorant receptor agonist call,Or7a40 (Mus musculus),inactive
CC(C)=CCCC(C)=CCO,odorant receptor agonist call,Or5p80 (Mus musculus),inactive
same,odorant receptor agonist call,Or7a40 (Mus musculus),inactive
O=C(O)CCCCCC(=O)O,odorant receptor agonist call,Or5p57 (Mus musculus),inactive
C=C(C)C1CCC(C)C(=O)C1 (stereo not drawn),odorant receptor agonist call,Or5p80 (Mus musculus),inactive
same,odorant receptor agonist call,Or7a40 (Mus musculus),inactive
CCCCCCCCC(=O)O,odorant receptor agonist call,Or5p57 (Mus musculus),inactive
same,odorant receptor agonist call,Or5p80 (Mus musculus),inactive
same,odorant receptor agonist call,Or7a40 (Mus musculus),inactive
CCCCCCC(=O)[O-].[H+],odorant receptor agonist call,Or5p57 (Mus musculus),inactive
same,odorant receptor agonist call,Or5p80 (Mus musculus),inactive
same,odorant receptor agonist call,Or7a40 (Mus musculus),inactive
CCCCCC(=O)CC,odorant receptor agonist call,Or5p80 (Mus musculus),inactive
same,odorant receptor agonist call,Or7a40 (Mus musculus),inactive
CCCCOC(=O)C(C)OC(=O)CCC (stereo not drawn),odorant receptor agonist call,Or5p80 (Mus musculus),inactive
same,odorant receptor agonist call,Or7a40 (Mus musculus),inactive
CCCCCCO,odorant receptor agonist call,Or5p57 (Mus musculus),active
same,odorant receptor agonist call,Or5p80 (Mus musculus),inactive
same,odorant receptor agonist call,Or7a40 (Mus musculus),inactive
O=C(c1ccccc1)c1ccccc1,odorant receptor agonist call,Or5p80 (Mus musculus),inactive
same,odorant receptor agonist call,Or7a40 (Mus musculus),inactive
O=C([O-])CCCCCCC(=O)[O-].[H+].[H+],odorant receptor agonist call,Or5p57 (Mus musculus),inactive
CC(=O)OCC=C(C)C,odorant receptor agonist call,Or5p80 (Mus musculus),inactive
same,odorant receptor agonist call,Or7a40 (Mus musculus),inactive
CCC(=O)C(=O)CC,odorant receptor agonist call,Or5p80 (Mus musculus),inactive
same,odorant receptor agonist call,Or7a40 (Mus musculus),inactive
O=C1CCOc2ccccc21,odorant receptor agonist call,Or8b3 (Mus musculus),inactive
same,odorant receptor agonist call,UniProt A2ASV2,inactive
